# Experimental data as given in ChEMBL document CHEMBL1157688, “Novel tumor-targeted RGD peptide-camptothecin conjugates: synthesis and biological evaluation” (Bioorg Med Chem, 2010).
# Key:
# Integrin alpha-V/beta-3 [1] = biological target: T1, Integrin alpha-V/beta-3 (Homo sapiens, UniProt P05106+P06756); assay: Displacement of [125I]echistatin from integrin alphaVbeta3 receptor after 3 hrs by gamma counting; format: protein-complex assay
# Target sequence in this assay (P05106 27-788 limits assumed): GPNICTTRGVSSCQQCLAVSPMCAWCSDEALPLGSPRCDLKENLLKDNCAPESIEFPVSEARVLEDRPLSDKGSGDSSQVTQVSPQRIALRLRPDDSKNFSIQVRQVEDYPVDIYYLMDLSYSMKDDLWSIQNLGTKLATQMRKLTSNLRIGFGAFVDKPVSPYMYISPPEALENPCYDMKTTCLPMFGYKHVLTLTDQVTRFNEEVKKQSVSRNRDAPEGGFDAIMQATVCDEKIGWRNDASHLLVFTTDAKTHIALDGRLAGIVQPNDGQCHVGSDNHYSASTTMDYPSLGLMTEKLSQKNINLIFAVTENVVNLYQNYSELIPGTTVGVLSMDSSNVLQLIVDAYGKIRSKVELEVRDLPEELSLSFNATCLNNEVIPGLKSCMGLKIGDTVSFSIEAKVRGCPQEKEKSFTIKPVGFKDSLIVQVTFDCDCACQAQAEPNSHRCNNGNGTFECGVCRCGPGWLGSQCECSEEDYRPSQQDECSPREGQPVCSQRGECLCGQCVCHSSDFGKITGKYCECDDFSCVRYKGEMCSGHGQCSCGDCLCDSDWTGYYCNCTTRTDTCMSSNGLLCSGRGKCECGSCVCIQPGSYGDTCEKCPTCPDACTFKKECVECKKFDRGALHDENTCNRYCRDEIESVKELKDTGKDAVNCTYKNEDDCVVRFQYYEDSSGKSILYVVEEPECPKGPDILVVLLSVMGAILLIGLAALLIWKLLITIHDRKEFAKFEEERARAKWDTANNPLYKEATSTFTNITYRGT
# Target sequence in this assay (P06756 31-889 limits assumed): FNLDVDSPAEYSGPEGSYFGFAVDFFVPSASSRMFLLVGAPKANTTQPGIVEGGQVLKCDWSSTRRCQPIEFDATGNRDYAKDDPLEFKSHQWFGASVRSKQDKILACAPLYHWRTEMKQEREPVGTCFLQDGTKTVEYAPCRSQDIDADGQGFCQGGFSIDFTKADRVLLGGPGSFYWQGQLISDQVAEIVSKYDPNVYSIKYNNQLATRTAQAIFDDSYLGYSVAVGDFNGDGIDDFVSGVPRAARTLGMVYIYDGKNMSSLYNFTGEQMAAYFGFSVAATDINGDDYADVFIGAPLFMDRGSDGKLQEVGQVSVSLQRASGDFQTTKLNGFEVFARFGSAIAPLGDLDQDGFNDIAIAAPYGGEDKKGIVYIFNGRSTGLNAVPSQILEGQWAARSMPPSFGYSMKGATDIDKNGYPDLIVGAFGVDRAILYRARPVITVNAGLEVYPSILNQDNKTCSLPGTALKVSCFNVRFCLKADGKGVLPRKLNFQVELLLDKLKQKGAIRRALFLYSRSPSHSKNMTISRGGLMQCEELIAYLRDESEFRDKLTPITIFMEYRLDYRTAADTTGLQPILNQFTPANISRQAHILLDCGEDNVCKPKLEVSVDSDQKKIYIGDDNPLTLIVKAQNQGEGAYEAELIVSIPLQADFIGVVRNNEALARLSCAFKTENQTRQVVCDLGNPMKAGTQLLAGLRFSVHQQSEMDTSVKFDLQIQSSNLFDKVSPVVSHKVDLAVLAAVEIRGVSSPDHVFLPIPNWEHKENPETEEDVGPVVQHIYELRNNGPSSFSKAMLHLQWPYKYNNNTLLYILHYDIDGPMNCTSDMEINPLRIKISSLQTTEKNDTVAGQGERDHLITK
# Target sequence in this assay (P06756 891-1048 limits assumed): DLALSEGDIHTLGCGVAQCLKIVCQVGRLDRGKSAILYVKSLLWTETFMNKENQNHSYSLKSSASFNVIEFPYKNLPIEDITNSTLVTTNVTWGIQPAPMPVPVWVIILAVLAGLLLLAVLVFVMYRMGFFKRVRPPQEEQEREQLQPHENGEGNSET
# Integrin alpha-V/beta-5 [2] = biological target: T2, Integrin alpha-V/beta-5 (Homo sapiens, UniProt P06756+P18084); assay: Displacement of [125I]echistatin from integrin alphaVbeta5 receptor after 3 hrs by gamma counting; format: protein-complex assay
# Target sequence in this assay (P06756 31-889 limits assumed): as the sequence (P06756 31-889 limits assumed) above
# Target sequence in this assay (P06756 891-1048 limits assumed): as the sequence (P06756 891-1048 limits assumed) above
# Target sequence in this assay (P18084 24-799 limits assumed): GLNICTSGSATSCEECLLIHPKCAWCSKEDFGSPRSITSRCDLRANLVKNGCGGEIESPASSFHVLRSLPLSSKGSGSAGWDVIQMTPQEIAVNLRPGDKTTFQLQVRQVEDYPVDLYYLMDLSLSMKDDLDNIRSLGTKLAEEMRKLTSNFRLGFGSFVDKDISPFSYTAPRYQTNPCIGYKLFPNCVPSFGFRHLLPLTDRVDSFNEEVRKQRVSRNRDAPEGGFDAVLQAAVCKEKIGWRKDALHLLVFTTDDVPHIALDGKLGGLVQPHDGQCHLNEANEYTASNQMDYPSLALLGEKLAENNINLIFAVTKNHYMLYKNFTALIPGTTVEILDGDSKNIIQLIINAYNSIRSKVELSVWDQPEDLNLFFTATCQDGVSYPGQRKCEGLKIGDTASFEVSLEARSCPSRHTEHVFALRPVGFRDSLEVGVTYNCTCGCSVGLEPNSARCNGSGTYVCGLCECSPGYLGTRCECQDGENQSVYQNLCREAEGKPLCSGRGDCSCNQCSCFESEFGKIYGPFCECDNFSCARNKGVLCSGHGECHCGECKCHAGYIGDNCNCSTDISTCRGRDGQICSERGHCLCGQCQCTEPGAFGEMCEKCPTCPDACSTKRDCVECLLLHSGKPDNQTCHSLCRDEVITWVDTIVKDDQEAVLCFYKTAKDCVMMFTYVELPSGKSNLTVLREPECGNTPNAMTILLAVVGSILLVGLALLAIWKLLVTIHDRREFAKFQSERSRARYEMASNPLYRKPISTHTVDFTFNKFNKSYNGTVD
# Integrin alpha-V/beta-5 [3] = biological target: T2, Integrin alpha-V/beta-5; assay: Inhibition of integrin alphaVbeta5 receptor-mediated adhesion of human A498 cells to vitronectin after 1 hr by toluidine blue staining; format: cell-based
# Outline: (§1)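 Wells were coated 2 h at room temperature with human vitronectin and blocked 1 h with 1% BSA. Tumor cells in serum-free medium with 1% BSA were plated with compounds at 0.1 to 100 and incubated 1 h. Cells were washed with PBS, fixed 10 min in 4% paraformaldehyde and stained 10 min with 1% toluidine blue.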
# Target sequence in this assay (P06756 31-889 limits assumed): as the sequence (P06756 31-889 limits assumed) above
# Target sequence in this assay (P06756 891-1048 limits assumed): as the sequence (P06756 891-1048 limits assumed) above
# Target sequence in this assay (P18084 24-799 limits assumed): as the sequence (P18084 24-799 limits assumed) above
# Integrin alpha-V/beta-3 [4] = biological target: T1, Integrin alpha-V/beta-3; assay: Inhibition of integrin alphaVbeta3 receptor-mediated adhesion of human A498 cells to vitronectin after 1 hr by toluidine blue staining; format: cell-based; outline: as §1
# Target sequence in this assay (P05106 27-788 limits assumed): as the sequence (P05106 27-788 limits assumed) above
# Target sequence in this assay (P06756 31-889 limits assumed): as the sequence (P06756 31-889 limits assumed) above
# Target sequence in this assay (P06756 891-1048 limits assumed): as the sequence (P06756 891-1048 limits assumed) above
# PC-3 = assay: Cytotoxicity against human PC3 cells after 72 hrs by sulforhodamine B assay; format: functional, cell-based; conditions: PC-3, 72 h
# Outline: (§2)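 Tumor cells were seeded in 96-well plates and exposed the next day to a range of drug concentrations for 72 h. Surviving cells were quantified by sulforhodamine B staining, and IC50 ± SD was derived by curve fitting.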
# A498 [5] = assay: Cytotoxicity against human A498 cells after 72 hrs by sulforhodamine B assay; format: functional, cell-based; conditions: A498, 72 h; outline: as §2
# A2780 [6] = assay: Cytotoxicity against human A2780 cells after 72 hrs by sulforhodamine B assay; format: functional, cell-based; conditions: A2780, 72 h; outline: as §2
# Integrin alpha-V [7] = biological target: T3, Integrin alpha-V (Homo sapiens, UniProt P06756); assay: Inhibition of integrin alphaV receptor-mediated adhesion of human PC3 cells to vitronectin after 1 hr by toluidine blue staining; format: cell-based; conditions: pc-3; outline: as §1
# A498 [8] = assay: Cellular uptake in human A498 cells at 0.064 uM after 5 hrs by HPLC-FL analysis; format: ADME, cell-based; conditions: a498, 5 h
# Outline: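 A-498 cells (6.2 × 10⁵) were seeded in dishes and dosed 24 h later, then sampled at 5, 24, 48 and 72 h. Cells were PBS-washed, scraped, pelleted, lysed by five freeze–thaw cycles, and extracted with methanol/acetonitrile (1:1). Culture medium was extracted the same way. Analysis was by isocratic HPLC-FL (30% CH₃CN / 70% 0.1 M AcOH with 0.1% TEA, pH about 3.5), and lysate protein was measured by Bradford assay.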
# A2780 [9] = assay: Antitumor activity against human A2780 cells xenografted in nude mouse assessed as tumor volume inhibition at 16.3 mg/kg, sc QD for 5 days; format: functional, organism-based; parameters: dose 16.3 mg/kg
# Outline: (§3)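 Nude mice bearing A2780 human ovarian carcinoma xenografts were dosed from day 2 after tumor injection, either ip every fourth day ×4 or sc daily ×5, at 10 mL/kg. Tumor volume was calculated from the shortest and longest diameters on day 16 or 17. TVI% is relative to vehicle-treated controls (mean ± SE, Mann–Whitney). Body weight was monitored for toxicity.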
# A2780 [10] = assay: Antitumor activity against human A2780 cells xenografted in nude mouse assessed as tumor volume inhibition at 0.42 mg/kg, sc QD for 5 days measured after 17 days of tumor implantation relative to control; format: functional; conditions: route subcutaneous; outline: as §3
# Mus musculus [11] = assay: AUC (0 to infinity) in nude mouse xenografted with human A2780 cells at 0.42 mg/kg, sc QD for 5 days; format: ADME, organism-based; parameters: time infinity, dose 0.42 mg/kg, route subcutaneous; conditions: in vivo, 120 h
# Integrin alpha-V/beta-5 [12] = biological target: T2, Integrin alpha-V/beta-5; assay: Inhibition of integrin alphaVbeta5 receptor-mediated adhesion of human A2780 cells to vitronectin after 1 hr by toluidine blue staining; format: cell-based; outline: as §1
# Target sequence in this assay (P06756 31-889 limits assumed): as the sequence (P06756 31-889 limits assumed) above
# Target sequence in this assay (P06756 891-1048 limits assumed): as the sequence (P06756 891-1048 limits assumed) above
# Target sequence in this assay (P18084 24-799 limits assumed): as the sequence (P18084 24-799 limits assumed) above
# A498 [13] = assay: Cellular uptake in human A498 cells at IC50 after 48 hrs by HPLC-FL analysis; format: ADME, cell-based; conditions: a498, 48 h
# Outline: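 A-498 cells (6.2×10^5 per dish) were treated 24 h after seeding and sampled at 5, 24, 48 and 72 h. Cells were PBS-washed, scraped and pelleted, then lysed by five freeze-thaw cycles. Lysates were extracted with methanol/acetonitrile (1:1) and analyzed by isocratic HPLC with fluorescence detection. Lysate protein was measured by Bradford assay.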
# A2780 [14] = assay: Antitumor activity against human A2780 cells xenografted in nude mouse assessed as tumor volume inhibition at 48 mg/kg, ip administered as single dose every fourth day for four times measured after 16 days of tumor implantation relative to control; format: functional; conditions: 384 h, route intraperitoneal; outline: as §3
# A2780 [15] = assay: Antitumor activity against human A2780 cells xenografted in nude mouse assessed as tumor volume inhibition at 48 mg/kg, sc QD for 5 days measured after 17 days of tumor implantation relative to control; format: functional; conditions: route subcutaneous; outline: as §3
# Mus musculus [16] = assay: Metabolic stability in nude mouse xenografted with human A2780 cells assessed as release of free namitecan in blood at 48 mg/kg, ip administered as single dose every fourth day for four times; format: ADME, organism-based; parameters: dose 48 mg/kg, route intraperitoneal; conditions: in vivo
# Mus musculus [17] = assay: Metabolic stability in nude mouse xenografted with human A2780 cells assessed as release of free namitecan in blood at 48 mg/kg, sc QD for 5 days; format: ADME, organism-based; parameters: dose 48 mg/kg, route subcutaneous; conditions: in vivo, 120 h
# Mus musculus [18] = assay: AUC (0 to infinity) in nude mouse xenografted with human A2780 cells at 48 mg/kg, ip administered as single dose every fourth day for four times; format: ADME, organism-based; parameters: time infinity, dose 48 mg/kg, route intraperitoneal; conditions: in vivo
# Mus musculus [19] = assay: AUC (0 to infinity) in nude mouse xenografted with human A2780 cells at 48 mg/kg, sc QD for 5 days; format: ADME, organism-based; parameters: time infinity, dose 48 mg/kg, route subcutaneous; conditions: in vivo, 120 h
# Integrin alpha-V/beta-5 [20] = biological target: T2, Integrin alpha-V/beta-5; assay: Binding affinity to integrin alphaVbeta5 receptor in human A498 cells; format: cell-based
# Integrin alpha-V/beta-3 [21] = biological target: T1, Integrin alpha-V/beta-3; assay: Binding affinity to integrin alphaVbeta3 receptor in human A498 cells; format: cell-based
# Integrin alpha-V/beta-5 [22] = biological target: T2, Integrin alpha-V/beta-5; assay: Binding affinity to integrin alphaVbeta5 receptor in human A2780 cells; format: cell-based
# Integrin alpha-V [23] = biological target: T3, Integrin alpha-V; assay: Binding affinity to integrin alphaV receptor in human PC3 cells; format: cell-based; conditions: PC-3
# Outline: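 Tumor cells in serum-free medium with 1% BSA were plated for 1 h on wells precoated with 5 µg/ml human vitronectin and blocked with 1% BSA. Compounds were tested at 0.1–100 µM. Adherent cells were fixed with 4% paraformaldehyde, stained with 1% toluidine blue, solubilized in 1% SDS and read by absorbance. IC50 ± SD from curve fitting.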
# [24] = Chemical stability assessed as half life at 100 uM at pH 7.4 by HPLC analysis; format: physicochemical; conditions: buffer
# Outline: (§4)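 Compounds were dissolved in DMSO and diluted to 100 (final, 1% DMSO) in phosphate buffer for pH 7.4 or acetate buffer for pH 5.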
# [25] = Chemical stability assessed as half life at 100 uM at pH 5 by HPLC analysis; format: physicochemical; conditions: buffer; outline: as §4
# T3 sequence (P06756 31-889 limits assumed): as the sequence (P06756 31-889 limits assumed) above
# T3 sequence (P06756 891-1048 limits assumed): as the sequence (P06756 891-1048 limits assumed) above
SMILES,IC50 (Integrin alpha-V/beta-3 [1]; read-out: IC50) [µM],IC50 (Integrin alpha-V/beta-5 [2]) [µM],IC50 (Integrin alpha-V/beta-5 [3]) [µM],IC50 (Integrin alpha-V/beta-3 [4]) [µM],IC50 (PC-3) [µM],IC50 (A498 [5]) [µM],IC50 (A2780 [6]) [µM],IC50 (Integrin alpha-V/beta-5 [12]) [µM],other results
CC[C@@]1(O)C(=O)OCc2c1cc1n(c2=O)Cc2c-1nc1ccccc1c2/C=N/OCCNC(=O)CCC(=O)NCc1ccc(C[C@@H]2NC(=O)[C@@H](Cc3ccccc3)NC(=O)[C@H](CC(=O)O)NC(=O)CNC(=O)[C@H](CCCNC(=N)N)NC2=O)cc1,0.00727,0.00839,5.4,5.4,4.7,4.3,0.16,–,–
CC[C@@]1(O)C(=O)OCc2c1cc1n(c2=O)Cc2c-1nc1ccccc1c2/C=N\OCCN,–,–,–,–,0.36,0.064,0.0049,–,IC50 (Integrin alpha-V/beta-3 [1]): Not Active; IC50 (Integrin alpha-V [7]): Not Active; Drug uptake (A498 [8]): Active; inhibition (A2780 [9]): Toxic; inhibition in vivo at 0.42 mg/kg (A2780 [10]): 43%; AUC (Mus musculus [11]): 2 µg/h/mL
CC[C@@]1(O)C(=O)OCc2c1cc1n(c2=O)Cc2c-1nc1ccccc1c2/C=N/OCCNC(=O)COCCOCCOCC(=O)NCc1ccc(C[C@@H]2NC(=O)[C@@H](Cc3ccccc3)NC(=O)[C@H](CC(=O)O)NC(=O)CNC(=O)[C@H](CCCN=C(N)N)NC2=O)cc1,0.0125,0.0065,3.1,3.1,27,0.74,0.18,1.8,Drug uptake (A498 [13]): Active; inhibition in vivo at 48 mg/kg (A2780 [14]): 43%; inhibition in vivo at 48 mg/kg (A2780 [15]): 37%; Activity (Mus musculus [16]): 2.5%; Activity (Mus musculus [17]): 2.5%
CC[C@@]1(O)C(=O)OCc2c1cc1n(c2=O)Cc2c-1nc1ccccc1c2/C=N\OCCNC(=O)CCC[C@@H]1NC(=O)[C@@H](Cc2ccccc2)NC(=O)[C@H](CC(=O)O)NC(=O)CNC(=O)[C@H](CCCNC(=N)N)NC1=O,–,–,3.7,3.7,15,3.2,0.4,3.1,Drug uptake (A498 [13]): Active; AUC (Mus musculus [18]): 82 µg/h/mL; AUC (Mus musculus [19]): 82 µg/h/mL
CC[C@@]1(O)C(=O)OCc2c1cc1n(c2=O)Cc2c-1nc1ccccc1c2CCC=O,–,–,–,–,0.12,–,0.015,–,–
N=C(N)NCCC[C@@H]1NC(=O)[C@H](c2ccc(CNC(=O)COCCOCCOCC(=O)O)cc2)NC(=O)[C@@H](Cc2ccccc2)NC(=O)[C@H](CC(=O)O)NC(=O)CNC1=O,0.004,0.00035,10.7,10.7,> 1000,> 1000,> 1000,12.3,Activity (Integrin alpha-V/beta-5 [20]): Dose-dependent effect; Activity (Integrin alpha-V/beta-3 [21]): Dose-dependent effect; Activity (Integrin alpha-V/beta-5 [22]): Dose-dependent effect; Activity (Integrin alpha-V [23]): Dose-dependent effect
CC[C@@]1(O)C(=O)OCc2c1cc1n(c2=O)Cc2c-1nc1ccccc1c2/C=N/NC(=O)COCCOCCOCC(=O)NCc1ccc(C[C@@H]2NC(=O)[C@@H](Cc3ccccc3)NC(=O)[C@H](CC(=O)O)NC(=O)CNC(=O)[C@H](CCCNC(=N)N)NC2=O)cc1,0.0117,0.0599,–,–,0.22,–,0.09,6.7,half-life at 100 µM [24]: 6 h; half-life at 100 µM [25]: 25 h
N=C(N)NCCC[C@@H]1NC(=O)[C@H](c2ccc(CNC(=O)CCC(=O)O)cc2)NC(=O)[C@@H](Cc2ccccc2)NC(=O)[C@H](CC(=O)O)NC(=O)CNC1=O,0.0376,0.0051,34,34,> 1000,> 1000,> 1000,9.5,Activity (Integrin alpha-V/beta-5 [20]): Dose-dependent effect; Activity (Integrin alpha-V/beta-3 [21]): Dose-dependent effect; Activity (Integrin alpha-V/beta-5 [22]): Dose-dependent effect; Activity (Integrin alpha-V [23]): Dose-dependent effect
CC[C@@]1(O)C(=O)OCc2c1cc1n(c2=O)Cc2c-1nc1ccccc1c2CC/C=N/NC(=O)COCCOCCOCC(=O)NCc1ccc(C[C@@H]2NC(=O)[C@@H](Cc3ccccc3)NC(=O)[C@H](CC(=O)O)NC(=O)CNC(=O)[C@H](CCCNC(=N)N)NC2=O)cc1,0.00601,0.0229,–,–,0.42,–,0.017,12.9,half-life at 100 µM [24]: 5.8 h; half-life at 100 µM [25]: < 0.0333 h
CC[C@@]1(O)C(=O)OCc2c1cc1n(c2=O)Cc2c-1nc1ccccc1c2C=O,–,–,–,–,0.13,–,0.003,–,–
N=C(N)NCCC[C@@H]1NC(=O)[C@H](c2ccc(CNC(=O)COCCOCCOCC(=O)NN)cc2)NC(=O)[C@@H](Cc2ccccc2)NC(=O)[C@H](CC(=O)O)NC(=O)CNC1=O,0.0038,0.00065,–,–,> 1000,–,> 1000,11.8,–
N=C(N)NCCC[C@@H]1NC(=O)[C@H](CCCC(=O)O)NC(=O)[C@@H](Cc2ccccc2)NC(=O)[C@H](CC(=O)O)NC(=O)CNC1=O,–,–,–,–,> 1000,> 1000,> 1000,–,Activity (Integrin alpha-V/beta-5 [20]): Dose-dependent effect; Activity (Integrin alpha-V/beta-3 [21]): Dose-dependent effect; Activity (Integrin alpha-V/beta-5 [22]): Dose-dependent effect; Activity (Integrin alpha-V [23]): Dose-dependent effect
